The source of these data is ChEMBL document CHEMBL1145797, “Synthesis and antitumor activity of novel O-carbamoylmethyloxime derivatives of radicicol” (J Med Chem, 2003).

Each structure is given as a SMILES string.

One data set deals with 3Y1 cell line. In words: Concentration to inhibit growth of normal rat fibroblast cells (3Y1-B cells) after 72 h exposure. It counts as functional, cell-based. The following applies: 3Y1, 72 h. In a few lines:
(§1)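 Cells precultured 24 h in DMEM with 10% fetal calf serum, then exposed to drug for 72 h. Viability read by MTT assay. IC50 taken as concentration giving 50% growth inhibition relative to control cultures.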

Data set [1] in a line: Concentration to inhibit growth of normal rat K-ras-transformed cells (KNRK 5.2 cells) after 72 hr exposure. It counts as functional. In a few lines:
as §1

Data set [2] can be described thus: Percent depletion of Raf-1 protein expression after 40h exposure at 0.2 uM in KNRK5.2 cells. It counts as functional, cell-based. Conditions: Rattus norvegicus. In a few lines: (§2)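 KNRK5.2 cells exposed to 0.2 µM drug for 40 h, then lysed. Equal-protein lysates Western blotted in duplicate for Raf-1 (rabbit polyclonal), phospho-MAPK (phosphospecific antibody) and total Erk2 (monoclonal). Read-out is % inhibition of phospho-Erk2 formation or % Raf-1 depletion.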

A short description of data set [3]: Inhibition of K-ras-induced MAPK phosphorylation in KNRK5.2 cells after 40h exposure at 0.2 uM. It counts as functional. The following applies: Rattus norvegicus. In a few lines: as §2
Data set [4] relates to Mus musculus. Nature of the data set: In vivo antitumor activity against BALB mice transplanted with human tumor (MX-1) Xenograft Model at a dose of 25 mg/kg by administering intravenously for 5 days and Mortality is calculated. It counts as functional. The following applies: route intravenous. In a few lines:
(§3)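 Adult BALB/c nu/nu mice (n = 5) inoculated sc in the flank with human tumor cells: MX-1 on day -14, A431 on day -18. Drug dissolved in cremophor EL/N,N-dimethylacetamide/physiological saline (7.5:5:87.5) and given iv once daily on days 0-4. Animals monitored for lethal toxicity and body weight loss.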

The test system of data set [5] is Mus musculus. In words: In vivo antitumor activity against BALB mice transplanted with human tumor (MX-1) Xenograft Model at a dose of 50 mg/kg by administering intravenously for 5 days and Mortality is calculated. It counts as functional. Conditions: route intravenous. In a few lines:
as §3

The species named for data set [6] is Mus musculus. Nature of the data set: Dose required to produce lethal toxicity was determined. It counts as organism-based. Conditions: in vivo. In a few lines:
as §3

Data set [7] relates to Mus musculus. In words: In vivo antitumor activity against BALB mice transplanted with human tumor (A431) Xenograft Model at a dose of 50 mg/kg by administering intravenously for 5 days and Mortality is calculated. Type of data set: functional. The following applies: route intravenous. In a few lines: as §3
Data set [8] deals with Mus musculus. In words: In vivo antitumor activity against BALB mice transplanted with human tumor (A431) Xenograft Model at a dose of 25 mg/kg by administering intravenously for 5 days and T/C value was calculated on 7th day. It counts as functional. Conditions: dose 50 mg/kg; route intravenous; in the assay text read “50 mg/kg” for “25 mg/kg”. In a few lines:
(§4)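 Adult BALB/c nu/nu mice (n = 5), tumor cells inoculated sc in the flank (MX-1 day -14, A431 day -18). Drug in cremophor EL/N,N-dimethylacetamide/saline (7.5:5:87.5), given iv daily days 0-4. Tumor volume = length × width²/2. T/C = mean V/V0 of treated over control. Mann–Whitney U test.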

Data set [9] concerns Mus musculus. Nature of the data set: In vivo antitumor activity against BALB mice transplanted with human tumor (MX-1) using Xenograft Model at a dose of 50 mg/kg by administering intravenously for 5 days and T/C value was calculated on 11th day. It counts as functional. The following applies: route intravenous. In a few lines:
as §4

The subject of data set [10] is Mus musculus. In words: In vivo antitumor activity against BALB mice transplanted with human tumor (MX1) Xenograft Model at a dose of 25 mg/kg by administering intravenously for 5 days and T/C value was calculated on 11th day. It counts as functional. The following applies: route intravenous. In a few lines: as §4
The next data set relates to NRK. In words: Concentration to inhibit growth of normal rat kidney epithelial cells (NRK cells) after 72 hr exposure. It counts as functional, cell-based. In a few lines:
as §1

The nature of data set [11]: Concentration to inhibit growth of v-src-transformed cells (SR-3Y1 cells) after 72 h exposure. It counts as functional. Conditions: Rattus norvegicus, SR3Y1, 72 h. In a few lines: as §1
The target of data set [12] is Proto-oncogene tyrosine-protein kinase Src (Rattus norvegicus, UniProt Q9WUD9). Nature of the data set: Inhibition of v-Src tyrosine kinase autophosphorylation in SR3Y1 cells after 15 hr exposure. Type of data set: cell-based. In a few lines:
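SR-3Y1 cells exposed to drug 15 h, lysed on ice 20 min in Tris pH 7.5 RIPA-type buffer with protease inhibitors and 1 mM vanadate. Equal-protein lysates run on SDS-PAGE, blotted with anti-phosphotyrosine antibody, HRP secondary, ECL detection. IC50 = concentration halving tyrosine phosphorylation.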

Data set [13] has as its system Mus musculus. In words: In vivo antitumor activity against BALB mice transplanted with human tumor (MX-1) using Xenograft Model at a dose of 100 mg/kg by administering intravenously for 5 days and mortality is calculated. It counts as functional. The following applies: route intravenous. In a few lines: as §3
Data set [14] relates to Mus musculus. In words: In vivo antitumor activity against BALB mice transplanted with human tumor (MX-1) using Xenograft Model at a dose of 100 mg/kg by administering intravenously for 5 days and T/C value is calculated on 14th day. Type of data set: functional. The following applies: route intravenous.

Turning to `C[C@@H]1C[C@H]2O[C@@H]2\C=C/C=C/C(=N\OCC(=O)N2CCCCC2)Cc2c(Cl)c(O)cc(O)c2C(=O)O1`, the IC50 came to 8.3 nM in the data set on 3Y1 cell line; 14 nM in data set [1]; 18 nM in the data set with NRK; 6.1 nM in [11]; 25 nM in data set [12]. The molecule also registered a Depletion in [2] of 74%. The same molecule yielded an inhibition at 0.2 µM in data set [3] of 95%. Also, the Mortality in the data set on Mus musculus [4], in the data set with Mus musculus [5] and with Mus musculus [7] was 0 each time. For the same molecule, the Lethal toxicity in the data set filed under Mus musculus [6] is 100 mg/kg. Moreover, the T/C min in the data set on Mus musculus [8] was 0.44; in the data set with Mus musculus [9] it was 0.17; in the data set with Mus musculus [10], 0.54.

Turning to `C[C@@H]1C[C@H]2O[C@@H]2\C=C/C=C/C(=N\O)Cc2c(Cl)c(O)cc(O)c2C(=O)O1`, the IC50 with 3Y1 cell line amounted to 90 nM; in data set [1], 39 nM; with NRK it was 80 nM; in data set [11] it was 26 nM; in data set [12], 56 nM. The molecule also registered a Depletion in data set [2] of 29%. The molecule also showed an inhibition at 0.2 µM in data set [3] of 81%. The Mortality in the data set on Mus musculus [13] is on record as 0. The T/C min in the data set on Mus musculus [14] is on record as 0.49.
